Measurements as given in ChEMBL document CHEMBL1944580, “Synthesis of novel sulfonamide-1,2,4-triazoles, 1,3,4-thiadiazoles and 1,3,4-oxadiazoles, as potential antibacterial and antifungal agents. Biological evaluation and conformational analysis studies” (2012).
In brackets after ≈: the same amount, converted by molar mass.

Legend:
Talaromyces funiculosus [1] = assay: Antifungal activity against Penicillium funiculosum ATCC 36839 treated for 72 hrs followed by sub-cultivated for 5 days by serial dilution method; assay type: functional
Procedure, shortened: (§1)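 MFC obtained after the 72 h, 28 °C malt-broth microdilution (spore inoculum about 1.0 × 10^5 per well, compounds from 1 mg/ml DMSO). 2 µl was serially subcultured into 100 µl broth per well and incubated a further 5 days at 28 °C. MFC is the lowest concentration with no visible growth, taken as 99.5% killing of the original inoculum.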

Aspergillus fumigatus [2] = assay: Antifungal activity against Aspergillus fumigatus human isolate after 72 hrs by serial dilution method; assay type: functional
Procedure, shortened: (§2)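 Modified microdilution MIC. Spores were washed from malt agar cultures with sterile 0.85% saline containing 0.1% Tween 80 and adjusted to about 1.0 × 10^5 per 100 µl well in malt broth. Compounds were dissolved in DMSO (1 mg/ml). Plates incubated 72 h at 28 °C. MIC is the lowest concentration with no visible growth under a binocular microscope. Bifonazole and ketoconazole were the references.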

Micrococcus flavus [3] = assay: Antibacterial activity against Micrococcus flavus ATCC 10240 after 24 hrs by micro dilution method; assay type: functional; conditions: ATCC 10240, 24 h
Procedure, shortened: (§3)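 Microdilution MIC in 96-well plates. Bacterial suspensions adjusted in sterile saline to 1.0 × 10^5 CFU/ml, giving 1.0 × 10^4 cfu per well in LB broth. Compounds tested at up to 1 mg/ml. Plates incubated 24 h. MIC taken as the lowest concentration with no visible growth under a binocular microscope. OD at 655 nm was also read against a blank and the positive control. Streptomycin and ampicillin were the positive controls.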

Aspergillus flavus [4] = assay: Antifungal activity against Aspergillus flavus ATCC 9643 treated for 72 hrs followed by sub-cultivated for 5 days by serial dilution method; assay type: functional; procedure, shortened: as §1
Talaromyces funiculosus [5] = assay: Antifungal activity against Penicillium funiculosum ATCC 36839 after 72 hrs by serial dilution method; assay type: functional; conditions: ATCC 36839, 72 h; procedure, shortened: as §2
Aspergillus fumigatus [6] = assay: Antifungal activity against Aspergillus fumigatus human isolate treated for 72 hrs followed by sub-cultivated for 5 days by serial dilution method; assay type: functional; procedure, shortened: as §1
Enterobacter cloacae [7] = assay: Antibacterial activity against Enterobacter cloacae human isolate after 24 hrs by micro dilution method; assay type: functional; procedure, shortened: as §3
Trichoderma viride [8] = assay: Antifungal activity against Trichoderma viride IAM 5061 treated for 72 hrs followed by sub-cultivated for 5 days by serial dilution method; assay type: functional; procedure, shortened: as §1
Pseudomonas aeruginosa [9] = assay: Antibacterial activity against Pseudomonas aeruginosa ATCC 27853 treated for 24 hrs followed by sub-cultivated for 72 hrs by micro dilution method; assay type: functional
Procedure, shortened: (§4)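 2 µl from each well was serially subcultured into 100 µl fresh broth per well and incubated a further 72 h. MBC is the lowest concentration with no visible growth, taken as 99.5% killing of the original inoculum. Streptomycin and ampicillin were the positive controls.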

Staphylococcus aureus [10] = assay: Antibacterial activity against Staphylococcus aureus ATCC 6538 after 24 hrs by micro dilution method; assay type: functional; conditions: ATCC 6538, 24 h; procedure, shortened: as §3
Escherichia coli [11] = assay: Antibacterial activity against Escherichia coli ATCC 35210 after 24 hrs by micro dilution method; assay type: functional; conditions: ATCC 35210, 24 h; procedure, shortened: as §3
Listeria monocytogenes [12] = assay: Antibacterial activity against Listeria monocytogenes NCTC 7973 treated for 24 hrs followed by sub-cultivated for 72 hrs by micro dilution method; assay type: functional; procedure, shortened: as §4
Staphylococcus aureus [13] = assay: Antibacterial activity against Staphylococcus aureus ATCC 6538 treated for 24 hrs followed by sub-cultivated for 72 hrs by micro dilution method; assay type: functional; procedure, shortened: as §4
Bacillus cereus [14] = assay: Antibacterial activity against Bacillus cereus clinical isolate treated for 24 hrs followed by sub-cultivated for 72 hrs by micro dilution method; assay type: functional; procedure, shortened: as §4
Enterobacter cloacae [15] = assay: Antibacterial activity against Enterobacter cloacae human isolate treated for 24 hrs followed by sub-cultivated for 72 hrs by micro dilution method; assay type: functional; procedure, shortened: as §4
Aspergillus niger [16] = assay: Antifungal activity against Aspergillus niger ATCC 6275 treated for 72 hrs followed by sub-cultivated for 5 days by serial dilution method; assay type: functional; procedure, shortened: as §1
Salmonella typhimurium [17] = assay: Antibacterial activity against Salmonella Typhimurium ATCC 13311 treated for 24 hrs followed by sub-cultivated for 72 hrs by micro dilution method; assay type: functional, Salmonella enterica subsp. enterica serovar Typhimurium; conditions: Salmonella enterica; procedure, shortened: as §4
Salmonella typhimurium [18] = assay: Antibacterial activity against Salmonella Typhimurium ATCC 13311 after 24 hrs by micro dilution method; assay type: functional, Salmonella enterica subsp. enterica serovar Typhimurium; conditions: Salmonella enterica, ATCC 13311, 24 h; procedure, shortened: as §3
Aspergillus flavus [19] = assay: Antifungal activity against Aspergillus flavus ATCC 9643 after 72 hrs by serial dilution method; assay type: functional; conditions: ATCC 9643, 72 h; procedure, shortened: as §2
Aspergillus niger [20] = assay: Antifungal activity against Aspergillus niger ATCC 6275 after 72 hrs by serial dilution method; assay type: functional; conditions: ATCC 6275, 72 h; procedure, shortened: as §2
Aspergillus versicolor [21] = assay: Antifungal activity against Aspergillus versicolor ATCC 11730 treated for 72 hrs followed by sub-cultivated for 5 days by serial dilution method; assay type: functional; procedure, shortened: as §1
Micrococcus flavus [22] = assay: Antibacterial activity against Micrococcus flavus ATCC 10240 treated for 24 hrs followed by sub-cultivated for 72 hrs by micro dilution method; assay type: functional; procedure, shortened: as §4
Escherichia coli [23] = assay: Antibacterial activity against Escherichia coli ATCC 35210 treated for 24 hrs followed by sub-cultivated for 72 hrs by micro dilution method; assay type: functional; procedure, shortened: as §4
Fulvia fulva [24] = assay: Antifungal activity against Fulvia fulva treated for 72 hrs followed by sub-cultivated for 5 days by serial dilution method; assay type: functional; procedure, shortened: as §1
Penicillium ochrochloron [25] = assay: Antifungal activity against Penicillium ochrochloron ATCC 9112 after 72 hrs by serial dilution method; assay type: functional; conditions: ATCC 9112, 72 h; procedure, shortened: as §2
Penicillium ochrochloron [26] = assay: Antifungal activity against Penicillium ochrochloron ATCC 9112 treated for 72 hrs followed by sub-cultivated for 5 days by serial dilution method; assay type: functional; procedure, shortened: as §1
Aspergillus versicolor [27] = assay: Antifungal activity against Aspergillus versicolor ATCC 11730 after 72 hrs by serial dilution method; assay type: functional; conditions: ATCC 11730, 72 h; procedure, shortened: as §2
Pseudomonas aeruginosa [28] = assay: Antibacterial activity against Pseudomonas aeruginosa ATCC 27853 after 24 hrs by micro dilution method; assay type: functional; conditions: ATCC 27853, 24 h; procedure, shortened: as §3
Listeria monocytogenes [29] = assay: Antibacterial activity against Listeria monocytogenes NCTC 7973 after 24 hrs by micro dilution method; assay type: functional; conditions: NCTC 7973, 24 h; procedure, shortened: as §3
Trichoderma viride [30] = assay: Antifungal activity against Trichoderma viride IAM 5061 after 72 hrs by serial dilution method; assay type: functional; conditions: IAM 5061, 72 h; procedure, shortened: as §2
Fulvia fulva [31] = assay: Antifungal activity against Fulvia fulva after 72 hrs by serial dilution method; assay type: functional; procedure, shortened: as §2
Bacillus cereus [32] = assay: Antibacterial activity against Bacillus cereus clinical isolate after 24 hrs by micro dilution method; assay type: functional; procedure, shortened: as §3

| MIC (Aspergillus fumigatus [2]) | MIC (Micrococcus flavus [3]) | MIC (Talaromyces funiculosus [5]) | MIC (Enterobacter cloacae [7]) | MIC (Staphylococcus aureus [10]) | MIC (Escherichia coli [11]) | MIC (Salmonella typhimurium [18]) | MIC (Aspergillus flavus [19]) | MIC (Aspergillus niger [20]) | SMILES | MFC (Talaromyces funiculosus [1]) | MFC (Aspergillus flavus [4]) | MFC (Aspergillus fumigatus [6]) | MFC (Trichoderma viride [8]) | MBC (Pseudomonas aeruginosa [9]) | MBC (Listeria monocytogenes [12]) | MBC (Staphylococcus aureus [13]) | MBC (Bacillus cereus [14]) | MBC (Enterobacter cloacae [15]) | MFC (Aspergillus niger [16]) | MBC (Salmonella typhimurium [17]) | other results |
| --- | --- | --- | --- | --- | --- | --- | --- | --- | --- | --- | --- | --- | --- | --- | --- | --- | --- | --- | --- | --- | --- |
| 20 µM (≈ 8.29 µg/mL) | 240 µM (≈ 99.5 µg/mL) | 120 µM (≈ 49.7 µg/mL) | 240 µM (≈ 99.5 µg/mL) | 240 µM (≈ 99.5 µg/mL) | 240 µM (≈ 99.5 µg/mL) | 240 µM (≈ 99.5 µg/mL) | 240 µM (≈ 99.5 µg/mL) | 240 µM (≈ 99.5 µg/mL) | COc1cc(Cc2n[nH]c(=S)n2C(C)(C)C)c(S(=O)(=O)N(C)C)cc1OC | 240 µM (≈ 99.5 µg/mL) | 360 µM (≈ 149 µg/mL) | 120 µM (≈ 49.7 µg/mL) | 240 µM (≈ 99.5 µg/mL) | 420 µM (≈ 174 µg/mL) | 420 µM (≈ 174 µg/mL) | 420 µM (≈ 174 µg/mL) | 480 µM (≈ 199 µg/mL) | 420 µM (≈ 174 µg/mL) | 360 µM (≈ 149 µg/mL) | 420 µM (≈ 174 µg/mL) | MFC (Aspergillus versicolor [21]): 360 µM (≈ 149 µg/mL); MBC (Micrococcus flavus [22]): 420 µM (≈ 174 µg/mL); MBC (Escherichia coli [23]): 420 µM (≈ 174 µg/mL); MFC (Fulvia fulva [24]): 240 µM (≈ 99.5 µg/mL); MIC (Penicillium ochrochloron [25]): 120 µM (≈ 49.7 µg/mL); MFC (Penicillium ochrochloron [26]): 360 µM (≈ 149 µg/mL); MIC (Aspergillus versicolor [27]): 240 µM (≈ 99.5 µg/mL); MIC (Pseudomonas aeruginosa [28]): 240 µM (≈ 99.5 µg/mL); MIC (Listeria monocytogenes [29]): 240 µM (≈ 99.5 µg/mL); MIC (Trichoderma viride [30]): 240 µM (≈ 99.5 µg/mL); MIC (Fulvia fulva [31]): 240 µM (≈ 99.5 µg/mL); MIC (Bacillus cereus [32]): 240 µM (≈ 99.5 µg/mL) |
| 140 µM (≈ 51.9 µg/mL) | 400 µM (≈ 148 µg/mL) | 140 µM (≈ 51.9 µg/mL) | 540 µM (≈ 200 µg/mL) | 270 µM (≈ 100 µg/mL) | 270 µM (≈ 100 µg/mL) | 400 µM (≈ 148 µg/mL) | 270 µM (≈ 100 µg/mL) | 270 µM (≈ 100 µg/mL) | CCn1c(Cc2cc(OC)c(OC)cc2S(=O)(=O)N(C)C)n[nH]c1=O | 270 µM (≈ 100 µg/mL) | 450 µM (≈ 167 µg/mL) | 270 µM (≈ 100 µg/mL) | 270 µM (≈ 100 µg/mL) | 540 µM (≈ 200 µg/mL) | 540 µM (≈ 200 µg/mL) | 540 µM (≈ 200 µg/mL) | 810 µM (≈ 300 µg/mL) | 540 µM (≈ 200 µg/mL) | 450 µM (≈ 167 µg/mL) | 540 µM (≈ 200 µg/mL) | MFC (Aspergillus versicolor [21]): 450 µM (≈ 167 µg/mL); MBC (Micrococcus flavus [22]): 400 µM (≈ 148 µg/mL); MBC (Escherichia coli [23]): 270 µM (≈ 100 µg/mL); MFC (Fulvia fulva [24]): 270 µM (≈ 100 µg/mL); MIC (Penicillium ochrochloron [25]): 140 µM (≈ 51.9 µg/mL); MFC (Penicillium ochrochloron [26]): 270 µM (≈ 100 µg/mL); MIC (Aspergillus versicolor [27]): 140 µM (≈ 51.9 µg/mL); MIC (Pseudomonas aeruginosa [28]): 400 µM (≈ 148 µg/mL); MIC (Listeria monocytogenes [29]): 400 µM (≈ 148 µg/mL); MIC (Trichoderma viride [30]): 140 µM (≈ 51.9 µg/mL); MIC (Fulvia fulva [31]): 270 µM (≈ 100 µg/mL); MIC (Bacillus cereus [32]): 270 µM (≈ 100 µg/mL) |
